Data set [1] is classed as in vivo. Conditions: ACI rats after GG or GI 2 g/kg/day gavage + EB for 4 days. The method, boiled down: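 Female ACI rats (n=6/group) got extracts 2 g/kg/day by gavage plus sc EB 1 mg/kg/day for 4 days. Serum, liver and mammary homogenates (70% aqueous methanol, 0.1% formic acid) were spiked with naringenin internal standard and protein-precipitated with ice-cold ACN. Supernatant was dried, taken up in 20% ACN and analysed by UHPLC-MS/MS, negative ESI, SRM. Extracts were run at 10 μg/mL in 50% methanol.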

Data set [2] has as its system estrogen oxidative metabolism. The note with it: MCF-10A cells; cited from earlier work.
For data set [3], the system named is CYP1B1. The data set is classed as cell-based, human. The note with it: MCF-10A cells, compound 20 µM, 24 h; for Induction of CYP1B1 expression: relative to control.
In data set [4] the test system is CYP1A1. It is filed as cell-based, human. The note with it: MCF-10A cells, compound 20 µM, 24 h; for Increase of CYP1A1 expression: relative to control.
The subject of data set [5] is NQO1. Conditions: previous in vitro studies; cited from earlier work.
In data set [6] the test system is NQO1. The note with it: Sprague-Dawley rats; cited from earlier work.
The test system of data set [7] is NQO1. Conditions: Sprague-Dawley rats; cited from earlier work. The source holds these as a separate data set.
In the next data set the test system is P450 1A2. The note with it: cited from earlier work.
Data set [8] deals with P450 3A4. Conditions: cited from earlier work.
Data set [9] deals with NAD(P)H quinone oxidoreductase (NQO1). The data set is described as follows: NQO1 activity in mammary gland of ACI rats. The data set is classed as in vivo. Conditions: 4 days. The method in brief:
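Female ACI rats (n=6/group) were dosed 4 days: EB 1 mg/kg/day sc, alone or with the test compound at 80 mg/kg/day sc or extracts at 2 g/kg/day by gavage. Sesame oil or corn oil/PEG was the vehicle. Frozen mammary tissue was homogenized; NQO1 activity was read at 610 nm in clear supernatant (30 µg protein). Results are fold induction relative to control; mean ± SEM.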

The subject of data set [10] is CYP1A1. The data set is described as follows: CYP1A1 mRNA expression in mammary tissue, RT-qPCR. The data set is classed as in vivo. The note with it: ACI rats, 4 days. The method in brief: (§1)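 Female ACI rats (5 weeks old, acclimated 1 week, phytoestrogen-free AIN-76A diet, n=6/group) received sc EB 1 mg/kg/day, sc test compound 80 mg/kg/day or gavaged extracts 2 g/kg/day for 4 days. Vehicles were sesame oil sc, or 50% corn oil with 50% PEG/H2O by gavage. Rats were killed day 5; mammary mRNA was measured by TaqMan RT-qPCR with ACTB probe; mean ± SEM, ANOVA/Dunnett or t-test.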

The subject of data set [11] is CYP1B1. The data set is described as follows: CYP1B1 mRNA expression in mammary tissue, RT-qPCR. The data set is classed as in vivo. The note with it: ACI rats, 4 days. The method in brief: as §1
Data set [12] concerns NAD(P)H quinone oxidoreductase (NQO1). The data set is described as follows: NQO1 activity in liver tissue of ACI rats. The data set is classed as in vivo. Conditions: EB 1 mg/kg/day sc, 4 days, vs vehicle.
For data set [13], the system named is NQO1. Conditions: cited from earlier work.
The test system of data set [14] is CYP1A1. Conditions: female Sprague-Dawley rats; cited from earlier work.
For another data set, the system named is E2/E1 levels. The data set is described as follows: E2/E1 levels in serum by LC-MS/MS. The data set is classed as in vivo. Conditions: ACI rats, 4 days, co-administered with EB.
A short description of data set [15]: LicA metabolites in serum, liver and mammary gland, UHPLC-MS/MS. The note with it: ACI rats, sc administration of LicA. It is filed as in vivo. The method in brief: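 ACI rats got the test compound sc at 80 mg/kg/day with EB 1 mg/kg/day sc for 4 days and were killed day 5. Serum, and liver or mammary homogenates in 70% aqueous methanol with 0.1% formic acid, were spiked with naringenin. They were precipitated with ice-cold ACN (15 min, 13000 x g, 4 °C), dried under nitrogen and reconstituted in 20% ACN. Metabolites were profiled by UHPLC-MS/MS on C18.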

Another data set relates to XRE-luciferase reporter. The note with it: HepG2 cells; cited from earlier work.
In data set [16] the test system is P450 3A4. The note with it: HepG2 cells; cited from earlier work.
The test system of data set [17] is estrogen oxidative metabolism (2-MeOE1). The data set can be described thus: 2-MeOE1 in serum by LC-MS/MS. It is filed as in vivo. The note with it: ACI rats, 4 days, co-administered with EB 1 mg/kg/day; GG, GI 2 g/kg/day, LicA 80 mg/kg/day.
[18] abbreviates: with EB, GG, GI 2 g/kg/day, LicA 80 mg/kg/day.

Regarding `O=C1C[C@@H](c2ccc(O)cc2)Oc2cc(O)ccc21` [LigF, liquiritigenin], in [1], the “Presence in liver and mammary tissues (qualitative)” value (“Presence” for short) is reported as “available”. Moreover, the “Effect on estrogen oxidative metabolism” value in data set [2] is “no effect”. In addition, in the data set on CYP1B1 [3], the “Induction of CYP1B1 expression” value was 2 fold. Besides, the “Increase of CYP1A1 expression” value in the data set with CYP1A1 [4] is “did not affect”. The “Effect on NQO1 activity in vitro” value in the data set on NQO1 [5] is “no effect”.
For the molecule `COc1cc(O)c(CC=C(C)C)c(O)c1C(=O)/C=C/c1ccc(O)cc1` [xanthohumol], in the data set with NQO1 [6], the “NQO1 induction in liver tissues” value is “significant NQO1 induction”. Moreover, the “NQO1 induction in the mammary gland” value in the data set on NQO1 [7] is given as “no NQO1 induction”.
In the case of `CC1(C)C=Cc2c(ccc3c2OC[C@@H](c2ccc(O)cc2O)C3)O1` [glabridin], the “Presence” value in data set [1] was “not detected”. Further, the “Inhibition of P450 1A2 activity” value in the data set on P450 1A2 is given as “weakly”. In addition, the “Inhibition of P450 3A4 activity” value with P450 3A4 [8] is given as “weakly”.
For the molecule `C[C@]12CC[C@@H]3c4ccc(OC(=O)c5ccccc5)cc4CC[C@H]3[C@@H]1CC[C@@H]2O` [EB, estradiol benzoate, reference compound], in [9] (EB 1 mg/kg/day, vs vehicle), the “Effect of EB on NQO1 activity in the mammary gland” value is “slightly reduced”. In addition, in the data set on CYP1A1 [10] (EB 1 mg/kg/day), the “CYP1A1 expression in mammary tissue, fold lower than the vehicle control group” value is 3 fold. Also, the “CYP1B1 expression in mammary tissue, fold lower than the vehicle control group” value in the data set on CYP1B1 [11] (EB 1 mg/kg/day) was found to be 5 fold. For the same molecule, the “Effect of EB alone on NQO1 activity in liver tissue” value in data set [12] was “did not affect the NQO1 activity significantly”.
Turning to `O=C(/C=C/c1ccc(O)cc1)c1ccc(O)cc1O` [LigC, isoliquiritigenin], the “Induction of NQO1 activity in in vivo models” value in the data set with NQO1 [13] is “didn’t induce”. Further, the “Presence” value in data set [1] is listed as “available”. The “Effect on estrogen oxidative metabolism” value in [2] was “increase”. Further, in the data set with CYP1B1 [3], the “Induction of CYP1B1 expression” value came to 2.5 fold. Besides, in the data set with CYP1A1 [4], the “Increase of CYP1A1 expression” value was determined as 4 fold. Further, in the data set on P450 1A2, the “Inhibition of P450 1A2 activity” value is reported as “weakly”. In the data set with CYP1A1 [14], the “Increase of CYP1A1 levels in mammary tissues” value is given as 6.84 fold. In addition, the “Inhibition of P450 3A4 activity” value with P450 3A4 [8] was “weakly”.
Regarding `C=CC(C)(C)c1cc(/C=C/C(=O)c2ccc(O)cc2)c(OC)cc1O` [LicA, licochalcone A], the “Induction of NQO1 activity in mammary tissue” value in data set [9] (co-treatment with EB, GG, GI 2 g/kg/day, LicA 80 mg/kg/day) was “No induction”. Also, the “Effect on E2/E1 levels in serum” value in the data set with E2/E1 levels is given as “only slightly influenced”. The “Presence” value in data set [1] is given as “available”. Besides, the “Effect on estrogen oxidative metabolism” value in data set [2] is listed as “inhibited”. Besides, the “CYP1B1 expression, fold lower than basal levels” value with CYP1B1 [3] was 10 fold. Also, in the data set on CYP1A1 [4], the “CYP1A1 expression, fold lower than basal levels” value is reported as 34 fold. Moreover, in data set [15], the “GSH conjugate in the liver” value is reported as “major metabolite”; the “GSH conjugate in the serum and mammary tissues” value was “minor metabolite”; the “Main metabolism in serum, liver and mammary tissues” value is “glucuronidation reactions dominated”; the “Sulfation in mammary tissue” value was “not detectable”. In addition, the “Sulfation in serum and liver” value in [15] is recorded as “minor”. In addition, the XRE-luciferase reporter activity entry in the data set with XRE-luciferase reporter is listed as “inhibited”. For the same molecule, the “P450 3A4 gene expression” value in the data set with P450 3A4 [16] is given as “decreased”. In the data set with CYP1A1 [10] (setting [18]), the “Upregulation of CYP1A1 in mammary tissue compared to the EB treatment group” value is on record as “no statistical difference”. In the data set with CYP1B1 [11] (setting [18]), the “Down-regulation of CYP1B1 expression in mammary tissue compared to the EB treatment group” value is on record as “no statistical difference”. Moreover, the “Inhibition of P450 1A2 activity” value in the data set on P450 1A2 is reported as “moderately inhibited”. Also, in data set [17], the “Reduction of 2-MeOE1 in serum, of the EB treatment group” value was approximately 70%. Further, the “Inhibition of P450 3A4 activity” value in the data set on P450 3A4 [8] was “moderately inhibited”.
For the molecule `O=c1cc(-c2ccc(Br)cc2)oc2ccccc12` [4’bromoflavone], the “NQO1 induction in liver tissues” value in the data set with NQO1 [6] is “significant NQO1 induction”.

Source of the values: PMC6435032 (Cancer prevention research (Philadelphia, Pa.), 2018).
